ChEMBL document CHEMBL2440040, “Synthesis of 4″-O-desosaminyl clarithromycin derivatives and their anti-bacterial activities” (2013)
In brackets after ≈: the same amount, converted by molar mass.

Assays:
Format in all cases: functional
Staphylococcus aureus [1] = test: Antibacterial activity against methicillin-sensitive Staphylococcus aureus ATCC 29213 by broth microdilution method
How it was run: (§1)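 Strains obtained from the Institute of Medicinal Biotechnology, Academy of Medical Sciences & Peking Union Medical College. MIC determined in vitro by broth microdilution following NCCLS recommendations.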

[2] = test system: Staphylococcus epidermidis; test: Antibacterial activity against methicillin-resistant Staphylococcus epidermidis 12-4 by broth microdilution method
Streptococcus pneumoniae [3] = test: Antibacterial activity against erythromycin-resistant Streptococcus pneumoniae 12-5 by broth microdilution method
Streptococcus pneumoniae [4] = test: Antibacterial activity against erythromycin-sensitive Streptococcus pneumoniae 12-14 by broth microdilution method; how it was run: as §1
Streptococcus pneumoniae [5] = test: Antibacterial activity against erythromycin-sensitive Streptococcus pneumoniae 12-8 by broth microdilution method; how it was run: as §1
Streptococcus pneumoniae [6] = test: Antibacterial activity against erythromycin-sensitive Streptococcus pneumoniae 12-4 by broth microdilution method
Staphylococcus aureus [7] = test: Antibacterial activity against methicillin-resistant Staphylococcus aureus 12-31 by broth microdilution method
[8] = test system: Staphylococcus epidermidis; test: Antibacterial activity against methicillin-sensitive Staphylococcus epidermidis ATCC 12228 by broth microdilution method; how it was run: as §1
[9] = test system: Staphylococcus epidermidis; test: Antibacterial activity against methicillin-sensitive Staphylococcus epidermidis 12-5 by broth microdilution method; how it was run: as §1
Streptococcus pyogenes [10] = test: Antibacterial activity against erythromycin-sensitive Streptococcus pyogenes ATCC 19625 by broth microdilution method; how it was run: as §1
Streptococcus pneumoniae [11] = test: Antibacterial activity against erythromycin-sensitive Streptococcus pneumoniae 12-10 by broth microdilution method; how it was run: as §1
Streptococcus pneumoniae [12] = test: Antibacterial activity against erythromycin-resistant Streptococcus pneumoniae 12-6 by broth microdilution method
[13] = test system: Staphylococcus epidermidis; test: Antibacterial activity against methicillin-sensitive Staphylococcus epidermidis 11-20 by broth microdilution method; how it was run: as §1
Staphylococcus aureus [14] = test: Antibacterial activity against methicillin-sensitive Staphylococcus aureus 12-32 by broth microdilution method; how it was run: as §1
Streptococcus pyogenes [15] = test: Antibacterial activity against erythromycin-resistant Streptococcus pyogenes 11-2 by broth microdilution method
Streptococcus pneumoniae [16] = test: Antibacterial activity against erythromycin-sensitive Streptococcus pneumoniae 12-1 by broth microdilution method; how it was run: as §1
[17] = test system: Staphylococcus epidermidis; test: Antibacterial activity against methicillin-resistant Staphylococcus epidermidis 12-11 by broth microdilution method

SMILES | MIC (Staphylococcus aureus [1]) [µg/mL] | MIC [2] [µg/mL] | MIC (Streptococcus pneumoniae [3]) [µg/mL] | MIC (Streptococcus pneumoniae [4]) [µg/mL] | MIC (Streptococcus pneumoniae [5]) [µg/mL] | MIC (Streptococcus pneumoniae [6]) [µg/mL] | MIC (Staphylococcus aureus [7]) [µg/mL] | MIC [8] [µg/mL] | MIC [9] [µg/mL] | MIC (Streptococcus pyogenes [10]) [µg/mL] | MIC (Streptococcus pneumoniae [11]) [µg/mL] | MIC (Streptococcus pneumoniae [12]) [µg/mL] | MIC [13] [µg/mL] | MIC (Staphylococcus aureus [14]) [µg/mL] | MIC (Streptococcus pyogenes [15]) [µg/mL] | MIC (Streptococcus pneumoniae [16]) [µg/mL] | MIC [17] [µg/mL]
CC[C@H]1OC(=O)[C@H](C)[C@@H](O[C@H]2C[C@@](C)(OC)[C@@H](O[C@@H]3O[C@H](C)[C@@H](OCc4ccccc4)[C@H](N(C)C)[C@H]3OC(=O)c3ccccc3)[C@H](C)O2)[C@H](C)[C@@H](O[C@@H]2O[C@H](C)C[C@H](N(C)C)[C@H]2O)[C@@](C)(OC)C[C@@H](C)C(=O)[C@H](C)[C@H]2OC(=O)O[C@@]21C | > 32 | > 32 | > 32 | > 32 | 16 (≈ 14 µM) | > 32 | > 32 | > 32 | > 32 | > 32 | > 32 | > 32 | > 32 | > 32 | > 32 | > 32 | > 32
CC[C@H]1OC(=O)[C@H](C)[C@@H](O[C@H]2C[C@@](C)(OC)[C@@H](O[C@@H]3O[C@H](C)[C@@H](OCc4ccccc4)[C@H](N(C)C)[C@H]3OC(=O)c3ccccc3)[C@H](C)O2)[C@H](C)[C@@H](O[C@@H]2O[C@H](C)C[C@H](N(C)C)[C@H]2O)[C@@](C)(OC)C[C@@H](C)C(=O)[C@H](C)[C@@H](O)[C@]1(C)O | > 32 | > 32 | 32 (≈ 28.7 µM) | 32 (≈ 28.7 µM) | 2 (≈ 1.79 µM) | 32 (≈ 28.7 µM) | > 32 | > 32 | > 32 | > 32 | 16 (≈ 14.3 µM) | 32 (≈ 28.7 µM) | > 32 | > 32 | > 32 | > 32 | > 32
CC[C@H]1OC(=O)[C@H](C)[C@@H](O[C@H]2C[C@@](C)(OC)[C@@H](O[C@@H]3O[C@H](C)[C@@H](OCc4ccccc4)[C@H](N(C)C)[C@H]3O)[C@H](C)O2)[C@H](C)[C@@H](O[C@@H]2O[C@H](C)C[C@H](N(C)C)[C@H]2O)[C@@](C)(OC)C[C@@H](C)C(=O)[C@H](C)[C@@H](O)[C@]1(C)O | > 32 | > 32 | 32 (≈ 31.6 µM) | 32 (≈ 31.6 µM) | 32 (≈ 31.6 µM) | 32 (≈ 31.6 µM) | > 32 | > 32 | > 32 | 32 (≈ 31.6 µM) | 32 (≈ 31.6 µM) | 32 (≈ 31.6 µM) | > 32 | > 32 | > 32 | 32 (≈ 31.6 µM) | > 32
CC[C@H]1OC(=O)[C@H](C)[C@@H](O[C@H]2C[C@@](C)(OC)[C@@H](O[C@@H]3O[C@H](C)[C@@H](O)[C@H](N(C)C)[C@H]3OC(=O)c3ccccc3)[C@H](C)O2)[C@H](C)[C@@H](O[C@@H]2O[C@H](C)C[C@H](N(C)C)[C@H]2O)[C@@](C)(OC)C[C@@H](C)C(=O)[C@H](C)[C@@H](O)[C@]1(C)O | 16 (≈ 15.6 µM) | 16 (≈ 15.6 µM) | 32 (≈ 31.2 µM) | 16 (≈ 15.6 µM) | 4 (≈ 3.9 µM) | 32 (≈ 31.2 µM) | > 32 | > 32 | 32 (≈ 31.2 µM) | 8 (≈ 7.8 µM) | 16 (≈ 15.6 µM) | > 32 | 32 (≈ 31.2 µM) | > 32 | > 32 | > 32 | 16 (≈ 15.6 µM)
CC[C@H]1OC(=O)[C@H](C)[C@@H](O[C@H]2C[C@@](C)(OC)[C@@H](O[C@@H]3O[C@H](C)[C@@H](O)[C@H](N(C)C)[C@H]3O)[C@H](C)O2)[C@H](C)[C@@H](O[C@@H]2O[C@H](C)C[C@H](N(C)C)[C@H]2O)[C@@](C)(OC)C[C@@H](C)C(=O)[C@H](C)[C@@H](O)[C@]1(C)O | 4 (≈ 4.34 µM) | 4 (≈ 4.34 µM) | 16 (≈ 17.4 µM) | 4 (≈ 4.34 µM) | 2 (≈ 2.17 µM) | 16 (≈ 17.4 µM) | > 32 | 16 (≈ 17.4 µM) | 16 (≈ 17.4 µM) | 2 (≈ 2.17 µM) | 2 (≈ 2.17 µM) | 32 (≈ 34.7 µM) | 8 (≈ 8.68 µM) | 16 (≈ 17.4 µM) | > 32 | 2 (≈ 2.17 µM) | 2 (≈ 2.17 µM)
CC[C@H]1OC(=O)[C@H](C)[C@@H](O[C@H]2C[C@@](C)(OC)[C@@H](O[C@@H]3O[C@H](C)[C@@H](OCc4ccccc4)[C@H](N(C)C)[C@H]3O)[C@H](C)O2)[C@H](C)[C@@H](O[C@@H]2O[C@H](C)C[C@H](N(C)C)[C@H]2O)[C@@](C)(OC)C[C@@H](C)C(=O)[C@H](C)[C@H]2OC(=O)O[C@@]21C | 16 (≈ 15.4 µM) | > 32 | 32 (≈ 30.8 µM) | 4 (≈ 3.86 µM) | 2 (≈ 1.93 µM) | 32 (≈ 30.8 µM) | > 32 | > 32 | 16 (≈ 15.4 µM) | 2 (≈ 1.93 µM) | 1 (≈ 0.964 µM) | 32 (≈ 30.8 µM) | 16 (≈ 15.4 µM) | 16 (≈ 15.4 µM) | > 32 | 2 (≈ 1.93 µM) | 16 (≈ 15.4 µM)
CC[C@H]1OC(=O)[C@H](C)[C@@H](O[C@H]2C[C@@](C)(OC)[C@@H](O[C@@H]3O[C@H](C)[C@@H](O)[C@H](N(C)C)[C@H]3OC(=O)c3ccccc3)[C@H](C)O2)[C@H](C)[C@@H](O[C@@H]2O[C@H](C)C[C@H](N(C)C)[C@H]2O)[C@@](C)(OC)C[C@@H](C)C(=O)[C@H](C)[C@H]2OC(=O)O[C@@]21C | 2 (≈ 1.9 µM) | 8 (≈ 7.61 µM) | 32 (≈ 30.4 µM) | 2 (≈ 1.9 µM) | 1 (≈ 0.951 µM) | 16 (≈ 15.2 µM) | > 32 | 2 (≈ 1.9 µM) | 2 (≈ 1.9 µM) | 1 (≈ 0.951 µM) | 2 (≈ 1.9 µM) | 32 (≈ 30.4 µM) | 4 (≈ 3.8 µM) | 2 (≈ 1.9 µM) | 32 (≈ 30.4 µM) | 1 (≈ 0.951 µM) | ≤ 1
CC[C@H]1OC(=O)[C@H](C)[C@@H](O[C@H]2C[C@@](C)(OC)[C@@H](O[C@@H]3O[C@H](C)[C@@H](O)[C@H](N(C)C)[C@H]3O)[C@H](C)O2)[C@H](C)[C@@H](O[C@@H]2O[C@H](C)C[C@H](N(C)C)[C@H]2O)[C@@](C)(OC)C[C@@H](C)C(=O)[C@H](C)[C@H]2OC(=O)O[C@@]21C | 16 (≈ 16.9 µM) | 32 (≈ 33.8 µM) | 16 (≈ 16.9 µM) | 2 (≈ 2.11 µM) | 1 (≈ 1.06 µM) | 4 (≈ 4.22 µM) | > 32 | 32 (≈ 33.8 µM) | 16 (≈ 16.9 µM) | 2 (≈ 2.11 µM) | 1 (≈ 1.06 µM) | 16 (≈ 16.9 µM) | 16 (≈ 16.9 µM) | 32 (≈ 33.8 µM) | 16 (≈ 16.9 µM) | 2 (≈ 2.11 µM) | 16 (≈ 16.9 µM)
CC[C@H]1OC(=O)[C@H](C)[C@@H](O[C@H]2C[C@@](C)(OC)[C@@H](O[C@@H]3O[C@H](C)[C@@H](O)[C@H](N(C)C)[C@H]3OC(=O)c3ccccc3)[C@H](C)O2)[C@H](C)[C@@H](O[C@@H]2O[C@H](C)C[C@H](N(C)C)[C@H]2O)[C@@](C)(OC)C[C@@H](C)C(=O)/C(C)=C/[C@]1(C)O | > 32 | > 32 | > 32 | > 32 | 16 (≈ 15.9 µM) | > 32 | > 32 | 32 (≈ 31.8 µM) | 32 (≈ 31.8 µM) | 1 (≈ 0.993 µM) | > 32 | > 32 | > 32 | > 32 | > 32 | 1 (≈ 0.993 µM) | 32 (≈ 31.8 µM)
CC[C@H]1OC(=O)[C@H](C)[C@@H](O[C@H]2C[C@@](C)(OC)[C@@H](O)[C@H](C)O2)[C@H](C)[C@@H](O[C@@H]2O[C@H](C)C[C@H](N(C)C)[C@H]2O)[C@](C)(OC)C[C@@H](C)C(=O)[C@H](C)[C@@H](O)[C@]1(C)O [CLARITHROMYCIN] | ≤ 1 | 32 (≈ 42.8 µM) | > 32 | 1 (≈ 1.34 µM) | 1 (≈ 1.34 µM) | 2 (≈ 2.67 µM) | > 32 | ≤ 1 | ≤ 1 | ≤ 1 | 1 (≈ 1.34 µM) | > 32 | 8 (≈ 10.7 µM) | 4 (≈ 5.35 µM) | 4 (≈ 5.35 µM) | 1 (≈ 1.34 µM) | 4 (≈ 5.35 µM)
CC[C@H]1OC(=O)[C@H](C)C(=O)[C@H](C)[C@@H](O[C@@H]2O[C@H](C)C[C@H](N(C)C)[C@H]2O)[C@](C)(OC)C[C@@H](C)C(=O)[C@H](C)[C@H]2N(CCCCn3cnc(-c4cccnc4)c3)C(=O)O[C@]12C [TELITHROMYCIN] | ≤ 2 | ≤ 2 | ≤ 2 | ≤ 2 | ≤ 2 | ≤ 2 | > 64 | ≤ 2 | ≤ 2 | ≤ 2 | ≤ 2 | ≤ 2 | ≤ 2 | ≤ 2 | 2 (≈ 2.46 µM) | ≤ 2 | ≤ 2
